Results on eight molecules are retold here after ChEMBL document CHEMBL2434886, “Development of 3,4-dihydroisoquinolin-1(2H)-one derivatives for the Positron Emission Tomography (PET) imaging of σ₂ receptors” (Eur J Med Chem, 2013).

Structures are written as SMILES. Some results are limits rather than exact numbers.

Series [1] can be described thus: Displacement of [3H]-DTG from sigma 2 receptor in Wistar Hannover rat liver membranes. It counts as cell membranes, Membrane.
In series [2] the target is Sigma non-opioid intracellular receptor 1 (Cavia porcellus, UniProt Q60492). The experiment in a line: Displacement of (+)-[3H]-pentazocine from sigma 1 receptor in Dunkin guinea pig brain membranes without cerebellum. The class given is cell membranes, Membrane.
Sigma non-opioid intracellular receptor 1, sequence (Q60492 whole entry): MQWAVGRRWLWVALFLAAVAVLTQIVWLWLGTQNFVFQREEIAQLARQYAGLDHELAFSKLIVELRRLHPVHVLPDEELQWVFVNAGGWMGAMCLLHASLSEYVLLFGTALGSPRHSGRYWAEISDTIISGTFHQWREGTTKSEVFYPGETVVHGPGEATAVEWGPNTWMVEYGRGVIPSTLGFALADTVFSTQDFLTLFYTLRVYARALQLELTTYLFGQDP
Series [3] is described as follows: Selectivity ratio of Ki for sigma 1 receptor in guinea pig brain membranes without cerebellum to Ki for sigma 2 receptor in Wistar Hannover rat liver membranes. It counts as cell membranes. Conditions: Membrane; call rule not given here.
Series [4] addresses ATP-dependent translocase ABCB1 (Homo sapiens, UniProt P08183). The experiment in a line: Activity at human MDR1 expressed in MDCK cells assessed as Calcein-AM uptake after 30 mins by fluorescence assay. It counts as ADME, cell-based. The method, boiled down:
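P-gp interaction measured with the Calcein-AM assay in MDCK-MDR1 cells, which overexpress P-gp.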

In series [5] the test system is Brain. The experiment in a line: Drug uptake in Wistar rat brain slices after 45 mins by autoradiography in presence of 0.9 uM of unlabelled 2-(3-(6,7-Dimethoxy-3,4-dihydroisoquinolin-2(1H)-yl)propyl)-5-(2-fluoroethoxy)-3,4-dihydroisoquinolin-1(2H)-one. The class given is ADME, tissue-based. The method, boiled down: (§1)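 Horizontal 20 µm cryosections of male Wistar rat brain, thawed 30 min, pre-incubated 10 min at 4 °C in 50 mM Tris-HCl pH 7.4. Incubated 45 min at rt with 9 nM [18F]-tracer in Tris-HCl/1% BSA (n = 4), alone or with blocker. Washed, air-dried, phosphor-imaged after 15 min exposure.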

For series [6], the system named is Cerebellum. Description: Drug uptake in cerebellum of Wistar rat at 47 MBq, iv up to 90 mins by PET analysis. As to conditions: in vivo, 1.5 h. The class given is ADME, organism-based. The method, boiled down: (§2)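 Male Wistar rat under isoflurane given 47 MBq (0.8 nmol) [18F]-tracer via tail vein. Head scanned 0–90 min by list-mode PET, then CT. Blocking rat received 1 mg/kg haloperidol iv just before tracer (34 MBq). 2D-OSEM reconstruction with no attenuation correction. ROI analysis gives SUV (Bq/cm3 per injected Bq/g).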

For another series, the system named is Hippocampus. The experiment in a line: Drug uptake in Wistar rat hippocampus after 45 mins by autoradiography. It counts as ADME, tissue-based. In short, it runs like this: as §1
In series [7] the test system is Cerebral cortex. Description: Drug uptake in cerebral cortex of Wistar rat at 47 MBq, iv up to 90 mins by PET analysis in presence of haloperidol. The class given is ADME, organism-based. As to conditions: in vivo, 1.5 h.
Series [8] relates to Cerebellum. Description: Drug uptake in cerebellum of Wistar rat at 47 MBq, iv up to 90 mins by PET analysis in presence of haloperidol. The class given is ADME, organism-based. Conditions: in vivo, 1.5 h.
Series [9] deals with Cerebellum. Description: Drug uptake in Wistar rat cerebellum after 45 mins by autoradiography. It counts as ADME, tissue-based. In short, it runs like this:
as §1

Series [10] is described as follows: Drug uptake in olfactory of Wistar rat at 47 MBq, iv up to 90 mins by PET analysis in presence of haloperidol. The class given is ADME, organism-based. As to conditions: in vivo, 1.5 h.
The next series deals with Bone. Description: Drug uptake in bone of Wistar rat at 47 MBq, iv up to 90 mins by PET analysis. It counts as ADME, organism-based, Bone element. As to conditions: in vivo, 1.5 h. The method, boiled down: as §2
The subject of series [11] is Cerebral cortex. Description: Drug uptake in cerebral cortex of Wistar rat at 47 MBq, iv up to 90 mins by PET analysis. The class given is ADME, organism-based. As to conditions: in vivo, 1.5 h. In short, it runs like this:
as §2

Series [12] relates to Cerebral cortex. The experiment in a line: Drug uptake in Wistar rat cerebral cortex after 45 mins by autoradiography. It counts as ADME, tissue-based. In short, it runs like this:
as §1

In series [13] the test system is Brain. The experiment in a line: Drug uptake in Wistar rat brain slices after 45 mins by autoradiography in presence of 90 uM of haloperidol. The class given is ADME, tissue-based. In short, it runs like this: as §1
Series [14] in a line: Drug uptake in olfactory of Wistar rat at 47 MBq, iv up to 90 mins by PET analysis. It counts as ADME, organism-based. Conditions: in vivo, 1.5 h. In short, it runs like this: as §2
Series [15] deals with T1, 5-hydroxytryptamine receptor 1A (Homo sapiens, UniProt P08908).
T1 sequence (P08908 whole entry): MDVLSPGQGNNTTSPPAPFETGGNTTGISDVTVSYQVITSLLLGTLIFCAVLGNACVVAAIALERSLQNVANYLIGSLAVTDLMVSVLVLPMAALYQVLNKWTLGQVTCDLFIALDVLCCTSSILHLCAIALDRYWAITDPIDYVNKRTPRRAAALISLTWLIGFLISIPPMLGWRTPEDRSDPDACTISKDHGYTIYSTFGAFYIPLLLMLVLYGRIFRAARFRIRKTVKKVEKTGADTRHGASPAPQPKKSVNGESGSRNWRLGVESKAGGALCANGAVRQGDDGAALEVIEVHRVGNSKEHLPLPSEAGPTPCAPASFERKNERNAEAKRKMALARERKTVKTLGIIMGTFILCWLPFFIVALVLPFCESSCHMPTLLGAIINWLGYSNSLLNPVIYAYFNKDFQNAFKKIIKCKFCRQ
The experiment in a line: Displacement of [3H]-8-OH-DPAT from human recombinant 5-HT1A receptor expressed in HEK293-EBNA cells after 120 mins. The class given is cell-based. The method, boiled down:
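HEK293-EBNA membranes ([…] protein) stably expressing human 5-HT1A, 1.0 nM [3H]-8-OH-DPAT, test compound 0.1 nM to 10 mM. Buffer 50 mM Tris-HCl pH 7.4, 5 mM MgSO4. Incubated 120 min at 37 °C, filtered on PEI-soaked GF/C. Nonspecific binding with 10 mM 5-HT.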
(In general: Loss of bound radioactivity is the signal in a displacement assay; it reports binding, not function.)

The target in series [16] is T2, Adrenergic receptor alpha-1 (Rattus norvegicus, UniProt P15823+P23944+P43140).
T2 sequence (P15823 whole entry): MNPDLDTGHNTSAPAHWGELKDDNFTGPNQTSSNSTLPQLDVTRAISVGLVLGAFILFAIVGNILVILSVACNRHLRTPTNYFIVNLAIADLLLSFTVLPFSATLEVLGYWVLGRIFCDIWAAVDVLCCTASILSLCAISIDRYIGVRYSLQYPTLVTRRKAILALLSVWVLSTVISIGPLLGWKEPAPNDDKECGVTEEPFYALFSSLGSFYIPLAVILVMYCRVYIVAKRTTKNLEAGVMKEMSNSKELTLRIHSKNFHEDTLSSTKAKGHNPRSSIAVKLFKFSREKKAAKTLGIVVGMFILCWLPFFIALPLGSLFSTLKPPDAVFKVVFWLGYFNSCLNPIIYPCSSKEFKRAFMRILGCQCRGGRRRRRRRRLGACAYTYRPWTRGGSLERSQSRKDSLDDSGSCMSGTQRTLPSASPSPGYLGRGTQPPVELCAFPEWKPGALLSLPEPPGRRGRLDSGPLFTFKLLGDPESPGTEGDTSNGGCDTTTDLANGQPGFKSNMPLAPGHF
T2 sequence (P23944 whole entry): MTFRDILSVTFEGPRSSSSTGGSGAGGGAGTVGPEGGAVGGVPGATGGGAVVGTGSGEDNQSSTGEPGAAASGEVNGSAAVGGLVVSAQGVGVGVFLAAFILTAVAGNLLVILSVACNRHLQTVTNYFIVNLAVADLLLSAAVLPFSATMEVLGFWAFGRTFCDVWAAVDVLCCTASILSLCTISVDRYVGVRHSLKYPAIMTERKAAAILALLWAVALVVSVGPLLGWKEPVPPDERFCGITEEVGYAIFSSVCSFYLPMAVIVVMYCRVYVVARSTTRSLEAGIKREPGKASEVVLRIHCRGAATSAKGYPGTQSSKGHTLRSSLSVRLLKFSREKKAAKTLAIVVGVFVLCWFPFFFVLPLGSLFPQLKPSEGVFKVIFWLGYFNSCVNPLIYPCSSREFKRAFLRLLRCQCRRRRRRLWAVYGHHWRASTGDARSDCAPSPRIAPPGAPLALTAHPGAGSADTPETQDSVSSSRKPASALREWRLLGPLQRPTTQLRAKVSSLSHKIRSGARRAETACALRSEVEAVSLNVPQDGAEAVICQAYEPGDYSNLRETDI
T2 sequence (P43140 whole entry): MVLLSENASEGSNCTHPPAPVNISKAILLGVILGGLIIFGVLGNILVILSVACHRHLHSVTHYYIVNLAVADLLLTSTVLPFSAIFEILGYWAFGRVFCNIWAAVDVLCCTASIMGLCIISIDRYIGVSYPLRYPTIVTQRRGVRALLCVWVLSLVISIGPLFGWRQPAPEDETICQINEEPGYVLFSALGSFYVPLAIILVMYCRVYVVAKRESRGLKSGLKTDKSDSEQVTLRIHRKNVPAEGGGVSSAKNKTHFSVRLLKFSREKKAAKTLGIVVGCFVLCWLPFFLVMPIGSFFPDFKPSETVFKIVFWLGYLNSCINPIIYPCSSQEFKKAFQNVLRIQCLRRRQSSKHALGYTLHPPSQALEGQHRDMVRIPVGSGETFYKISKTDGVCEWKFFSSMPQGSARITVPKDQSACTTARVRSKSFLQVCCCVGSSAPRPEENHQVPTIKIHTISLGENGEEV
Description: Displacement of [3H]-prazosin from alpha1 adrenoceptor in Wistar Hannover rat cerebral cortex membranes after 50 mins. It counts as cell membranes, Membrane. The method, boiled down:
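Rat cerebral cortex membranes ([…]) with 1 nM [3H]-prazosin in 50 mM Tris-HCl pH 7.4, 120 mM NaCl, 5 mM KCl, 5 mM CaCl2, 1 mM MgCl2, plus varied drug concentrations. Incubated 50 min at 25 °C, filtered on PEI-soaked GF/C. Nonspecific binding with 10 phentolamine.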

In series [17] the target is 5-hydroxytryptamine receptor 7 (Homo sapiens, UniProt P34969). The experiment in a line: Displacement of [3H]-5-CT from human recombinant 5-HT7 receptor expressed in CHO-K1 cells after 120 mins. The class given is cell-based.
5-hydroxytryptamine receptor 7, sequence (P34969 whole entry): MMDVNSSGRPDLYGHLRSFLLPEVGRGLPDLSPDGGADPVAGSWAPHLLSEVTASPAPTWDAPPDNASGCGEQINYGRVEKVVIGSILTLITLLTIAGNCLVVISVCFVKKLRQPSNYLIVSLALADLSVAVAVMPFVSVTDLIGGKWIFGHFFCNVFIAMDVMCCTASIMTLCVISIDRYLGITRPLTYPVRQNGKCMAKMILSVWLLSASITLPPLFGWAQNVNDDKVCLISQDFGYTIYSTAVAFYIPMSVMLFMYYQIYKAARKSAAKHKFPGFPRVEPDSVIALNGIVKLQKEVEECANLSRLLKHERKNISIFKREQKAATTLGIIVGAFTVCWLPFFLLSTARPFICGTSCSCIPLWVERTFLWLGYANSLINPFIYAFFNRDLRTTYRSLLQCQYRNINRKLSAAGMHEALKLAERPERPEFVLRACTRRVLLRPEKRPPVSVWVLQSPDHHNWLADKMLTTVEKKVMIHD
A further series has as its system Caco-2. The experiment in a line: Efflux ratio of apparent permeability from apical to basolateral side over basolateral to apical side in human Caco2 cells at 1 to 100 uM after 120 mins. It counts as ADME, cell-based. Conditions: caco-2, 2 h. In general terms: Caco-2 cells form a polarised layer with tight junctions and transporters.

ATP-dependent translocase ABCB1, sequence (P08183 whole entry): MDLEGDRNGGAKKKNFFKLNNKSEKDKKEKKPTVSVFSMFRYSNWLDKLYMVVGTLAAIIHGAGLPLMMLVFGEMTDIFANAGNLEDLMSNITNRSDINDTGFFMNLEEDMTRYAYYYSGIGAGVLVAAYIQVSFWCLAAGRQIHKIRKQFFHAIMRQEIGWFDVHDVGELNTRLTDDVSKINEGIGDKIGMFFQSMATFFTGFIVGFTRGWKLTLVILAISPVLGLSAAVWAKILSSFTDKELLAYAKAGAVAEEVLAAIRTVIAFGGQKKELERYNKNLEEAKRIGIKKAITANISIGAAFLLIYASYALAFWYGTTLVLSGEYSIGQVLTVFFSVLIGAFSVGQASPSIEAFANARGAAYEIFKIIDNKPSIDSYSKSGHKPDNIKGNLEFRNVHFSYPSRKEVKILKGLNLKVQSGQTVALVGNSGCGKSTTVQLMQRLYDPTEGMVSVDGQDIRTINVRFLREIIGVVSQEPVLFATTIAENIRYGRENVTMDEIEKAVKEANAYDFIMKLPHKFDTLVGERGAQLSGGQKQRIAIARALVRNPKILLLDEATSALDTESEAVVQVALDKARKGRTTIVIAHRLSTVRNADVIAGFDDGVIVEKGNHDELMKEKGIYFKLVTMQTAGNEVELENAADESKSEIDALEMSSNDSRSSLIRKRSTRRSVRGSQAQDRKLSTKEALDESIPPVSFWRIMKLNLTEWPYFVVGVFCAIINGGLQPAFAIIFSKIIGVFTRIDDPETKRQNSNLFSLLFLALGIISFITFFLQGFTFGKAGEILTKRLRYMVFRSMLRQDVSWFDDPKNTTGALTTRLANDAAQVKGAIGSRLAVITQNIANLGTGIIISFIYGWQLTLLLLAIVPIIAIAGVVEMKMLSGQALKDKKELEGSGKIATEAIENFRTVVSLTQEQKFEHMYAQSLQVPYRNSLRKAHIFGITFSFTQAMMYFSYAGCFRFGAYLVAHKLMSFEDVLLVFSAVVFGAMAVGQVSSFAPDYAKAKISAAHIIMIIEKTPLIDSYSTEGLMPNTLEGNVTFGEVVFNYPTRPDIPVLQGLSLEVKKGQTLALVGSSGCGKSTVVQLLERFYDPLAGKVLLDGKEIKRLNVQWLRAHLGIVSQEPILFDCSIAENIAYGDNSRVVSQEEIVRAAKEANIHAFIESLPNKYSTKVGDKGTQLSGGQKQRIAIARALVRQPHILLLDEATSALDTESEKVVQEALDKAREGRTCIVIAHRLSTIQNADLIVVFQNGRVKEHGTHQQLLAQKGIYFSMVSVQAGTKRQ

What is called Ki is a dissociation constant, usually derived from enzyme kinetics or from competition with a known ligand. Take `COc1cc2c(cc1OC)CN(CCCN1CCc3c(OC)cccc3C1=O)CC2`: the inhibition constant (Ki) in [1] was 4.24 nM; in series [2], 2440 nM. In addition, the Ratio Ki in series [3] was found to be 574.
For orientation: EC50 means the concentration that produces a half-maximal response. Regarding `COc1cc2c(cc1OC)CN(CC/C=C1\CCCc3c(OC)cccc31)CC2`, the EC50 in [4] is 1100 nM.
Consider `COc1cc2c(cc1OC)CN(CCCN1CCc3c(OCC[18F])cccc3C1=O)CC2`, for which the Drug uptake result was “Not Active” in the series with Brain [5]; “Active” with Cerebellum [6]; “Active” with Hippocampus; “Not Active” in the series on Cerebral cortex [7]; “Not Active” with Cerebellum [8]; “Active” in the series with Cerebellum [9]. For the same molecule, the Drug uptake entry is “Not Active” in [10]; “Not Active” in the series on Bone; “Active” in the series with Cerebral cortex [11]; “Active” with Cerebral cortex [12]; “Not Active” in the series with Brain [13]; “Active” in series [14].
On to `COc1ccc2c(c1)CCN(CCCN1CCc3cc(OC)c(OC)cc3C1)C2=O`, for which the Ki in series [1] was determined as 5.74 nM; in [2], 402 nM. Moreover, the Ratio Ki in [3] was 70.
Take `COc1cc2c(cc1OC)CN(CCCN1CCc3c(OCCF)cccc3C1=O)CC2`: the inhibition constant Ki is over 1000 nM in series [15]; 9.24 nM in series [1]; 3100 nM in series [2]; 764 nM in series [16]; over 1000 nM in [17]. The Ratio Ki in series [3] was 330. The EC50 in series [4] is 5000 nM. For the same molecule, the Ratio in the series on Caco-2 is listed as 2.58.
Regarding `COc1cc2c(cc1OC)CN(CCCN1CCc3cccc(OC)c3C1=O)CC2`, the Ki came to 16.3 nM in series [1] and 1630 nM in series [2]. Further, in [3], the Ratio Ki came out at 101.
In the case of `COc1cc2c(cc1OC)CN(CCCN1CCc3cc(F)ccc3C1=O)CC2`, the figures for the inhibition constant (Ki) in series [1] and in [2] were 3.56 nM and 311 nM, respectively. In series [3], the Ratio Ki turned out to be 87.
The like results for `COc1cc2c(cc1OC)CN(CCCN1CCc3cc(OC)c(OC)cc3C1=O)CC2` were, in that order, 20.1 nM, 2570 nM and 127.
